Measured values: ChEMBL document CHEMBL1140383, “Synthesis of 5-nitro-2-furancarbohydrazides and their cis-diamminedichloroplatinum complexes as bitopic and irreversible human thioredoxin reductase inhibitors” (J Med Chem, 2005)
Values belong to the compound of their own block, whether it stands above or below them.

Columns and labels:
Thioredoxin reductase [1] = biological target: T1, Thioredoxin reductase (Homo sapiens, UniProt Q16881+Q9NNW7+Q86VQ6); assay: Inhibitory concentration against wild type mutant human thioredoxin reductase (hTrxRdelta-16) pre-incubated for 10 min at 25 degree C in buffer in the presence of 200 uM NADPH; format: protein assay
Outline: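 Truncated recombinant hTrxRΔ-16 preincubated 10 min at 25 °C with 200 μM NADPH and inhibitor in potassium phosphate/EDTA buffer, pH 7.4. Reaction started with 3 mM DTNB; TNB formation read at 412 nm. DMF controls. IC50 from dose–response curves.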

Thioredoxin reductase [2] = biological target: T1, Thioredoxin reductase; assay: Inhibitory concentration (25 uM) against human thioredoxin reductase; format: protein assay
Outline: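 Placental hTrxR screen in 100 mM sodium phosphate, 2 mM EDTA, pH 7.0. Mix held 500 μM NADPH, 200 μM DTNBA and 25 μM inhibitor. Reaction started with native enzyme. Thionitrobenzamide formation read at 416 nm over time, with and without inhibitor.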

Thioredoxin reductase [3] = biological target: T1, Thioredoxin reductase; assay: Inhibitory concentration against wild type human thioredoxin reductase (5 nM) pre-incubated for 10 min at 25 degree C in buffer in the presence of 200 uM NADPH; format: protein assay
Outline: (§1)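 Placental wt-hTrxR (5 nM) preincubated 10 min at 25 °C with 200 μM NADPH and inhibitor (from 10 mM DMF stock) in 100 mM potassium phosphate, 2 mM EDTA, pH 7.4. Started with 3 mM DTNB; TNB formation read at 412 nm. DMF controls. IC50 from dose–response curves, mean of at least three determinations.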

[4] = biological target: T2, Glutathione reductase, mitochondrial (Homo sapiens, UniProt P00390); assay: Inhibitory concentration against human glutathione reductase
T2 sequence (P00390 whole entry): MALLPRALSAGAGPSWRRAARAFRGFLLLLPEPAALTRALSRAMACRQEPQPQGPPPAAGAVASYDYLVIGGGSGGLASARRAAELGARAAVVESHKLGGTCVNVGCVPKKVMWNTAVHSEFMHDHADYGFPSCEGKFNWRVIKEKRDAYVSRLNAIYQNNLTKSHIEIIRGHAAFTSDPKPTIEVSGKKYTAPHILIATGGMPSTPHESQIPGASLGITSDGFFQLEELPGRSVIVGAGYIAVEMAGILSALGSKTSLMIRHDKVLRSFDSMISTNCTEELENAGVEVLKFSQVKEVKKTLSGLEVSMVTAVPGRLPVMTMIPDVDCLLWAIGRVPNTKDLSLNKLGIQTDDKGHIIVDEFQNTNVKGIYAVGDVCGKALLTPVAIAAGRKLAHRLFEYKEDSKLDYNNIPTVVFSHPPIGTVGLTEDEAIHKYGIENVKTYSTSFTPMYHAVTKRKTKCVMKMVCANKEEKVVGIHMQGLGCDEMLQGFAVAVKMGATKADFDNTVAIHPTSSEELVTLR

SK-MEL-25 [5] = assay: Inhibitory concentration against SK-MEL-25 cell line; format: functional, cell-based, Homo sapiens
Outline: (§2)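 Human tumour lines grown in DMEM at 37 °C under 5% CO2, seeded in 96-well plates. Dosed next day in quadruplicate with 1:2 serial dilutions, 50 to 0.8 μg/mL; platinum complexes from DMF stock, cisplatin in water. After 96 h cells fixed in 3% formaldehyde and stained with 1% crystal violet, absorbance at 595 nm. For MCF-7 the dye was eluted with ethanol/1% acetic acid before reading. IC50 from fitted dose–response curves.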

Thioredoxin reductase [6] = biological target: T1, Thioredoxin reductase; assay: Inhibitory concentration against wild type mutant human thioredoxin reductase (Sec498Cys) (100 nM) pre-incubated for 10 min at 25 degree C in buffer in the presence of 200 uM NADPH; format: protein assay
Outline: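 Recombinant hTrxR Sec498Cys (100 nM) preincubated 10 min at 25 °C with 200 μM NADPH and inhibitor in potassium phosphate/EDTA buffer, pH 7.4. Started with 3 mM DTNB; absorbance read at 412 nm. DMF controls. IC50 from dose–response curves, mean of at least three determinations.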

MCF7 [7] = assay: Inhibitory concentration against MCF-7 cell line; format: functional, cell-based, Homo sapiens; outline: as §2
Thioredoxin reductase [8] = biological target: T1, Thioredoxin reductase; assay: Inhibitory concentration against wild type human thioredoxin reductase; format: protein assay; outline: as §1
Thioredoxin reductase [9] = biological target: T1, Thioredoxin reductase; assay: Inhibitory concentration against wild type mutant human thioredoxin reductase (Sec498Cys) (1.3 uM) pre-incubated for 10 min at 25 degree C in buffer in the presence of 100 uM NADPH; format: protein assay
Outline: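 Recombinant hTrxR Sec498Cys (1.3 μM) preincubated 10 min at 25 °C with 100 μM NADPH and inhibitor in potassium phosphate/EDTA buffer, pH 7.4. Reaction started with 20 μM hTrxC72S; NADPH oxidation read at 340 nm. DMF controls. IC50 from dose–response curves, at least three determinations.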

Calu-6 [10] = assay: Inhibitory concentration against Calu-6 cell line; format: functional, cell-based, Homo sapiens; outline: as §2
Thioredoxin reductase [11] = biological target: T1, Thioredoxin reductase; assay: Inhibitory concentration against wild type human thioredoxin reductase (30 nM) pre-incubated for 10 min at 25 degree C in phosphate buffer in the presence of 100 uM NADPH; format: protein assay
Outline: as §1, with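 “(30” for “(5”, “100” for “200”, “20 μM hTrxC72S; NADPH oxidation” for “3 mM DTNB; TNB formation”, “340” for “412”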

SK-MEL-25 [12] = assay: Ratio of inhibition by compound against SK-MEL-25 cell line to inhibition by cisPt against SK-MEL-25 cell line; format: functional, cell-based; conditions: Homo sapiens
Outline: (§3)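 Cytotoxicity in DMEM at 37 °C, 5% CO2, quadruplicate 1:2 dilutions (50 to 0.8 μg/mL), 96 h, crystal violet read at 595 nm. Value is the ratio of the complex IC50 to the cisplatin IC50 measured on the same line.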

Calu-6 [13] = assay: Ratio of inhibition by compound against Calu-6 cell line to inhibition by cisPt against Calu-6 cell line; format: functional, cell-based; conditions: Homo sapiens; outline: as §3
MCF7 [14] = assay: Ratio of inhibition by compound against MCF-7 cell line to inhibition by cisPt against MCF-7 cell line; format: functional, cell-based; conditions: Homo sapiens; outline: as §3
Thioredoxin reductase [15] = biological target: T1, Thioredoxin reductase; assay: Inhibitory concentration against human thioredoxin reductase; format: protein assay
Outline: (§4)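 Human TrxR purified from placenta, 5 nM in the DTNB assay or 30 nM in the Trx assay. Enzyme was preincubated 10 min at 25 °C in 100 mM potassium phosphate, 2 mM EDTA, pH 7.4, with NADPH and inhibitor (DMF stock; DMF controls). DTNB assay: 200 μM NADPH, started with 3 mM DTNB, A412. Trx assay: 100 μM NADPH, started with 20 μM hTrxC72S, A340. IC50 from dose–response curves, ≥3 determinations.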

Thioredoxin reductase [16] = biological target: T1, Thioredoxin reductase; assay: Inhibitory concentration agains human thioredoxin reductase; format: protein assay; outline: as §4

IC50 (Thioredoxin reductase [1]): 215 µM | IC50 (Thioredoxin reductase [2]): 16 µM | IC50 (Thioredoxin reductase [3]): 18 µM | IC50 [4]: 4.1 µM
Compound: O=C(Cc1ccc2ccccc2c1)NNC(=O)c1ccc([N+](=O)[O-])o1

IC50 (SK-MEL-25 [5]): 15.1 µM | IC50 (Thioredoxin reductase [6]): 130 µM | IC50 (Thioredoxin reductase [1]): 145 µM | IC50 (MCF7 [7]): 53.1 µM | IC50 (Thioredoxin reductase [3]): 0.11 µM | Ki (Thioredoxin reductase [8]): 0.275 µM | IC50 (Thioredoxin reductase [9]): 38 µM | IC50 (Calu-6 [10]): 27.6 µM | IC50 (Thioredoxin reductase [11]): 0.12 µM
Compound: 2-(2-Amino-ethylamino)-N-(7-{2-[N'-(5-nitro-furan-2-carbonyl)-hydrazino]-2-oxo-ethyl}-naphthalen-2-yl)-acetamide; compound with GENERIC INORGANIC NEUTRAL COMPONENT [listing 1 of 2 here]

Compound: 2-(2-Amino-ethylamino)-N-(7-{2-[N'-(5-nitro-furan-2-carbonyl)-hydrazino]-2-oxo-ethyl}-naphthalen-2-yl)-acetamide; compound with GENERIC INORGANIC NEUTRAL COMPONENT [listing 2 of 2 here]
Ratio (SK-MEL-25 [12]): 3 | Ratio (Calu-6 [13]): 15.3 | Ratio (MCF7 [14]): 0.8

Compound: O=C1C=CC(=Nc2cc(Cl)c(O)c(Cl)c2)C=C1 [DICHLOROPHENOL INDOPHENOL]
IC50 (Thioredoxin reductase [15]): 25 µM

Compound: O=C1C=CC(=O)c2c(O)ccc(O)c21 [NAPHTHAZALIN]
IC50 (Thioredoxin reductase [16]): 20 µM
